# In ChEMBL document CHEMBL1154198, “Chemical genetics of Plasmodium falciparum” (Nature, 2010):
# pEC50: −log10 of the molar value.
# How the values were obtained:
# Trypanosoma brucei = experiment: ST_JUDE: Cytotoxicity using luciferase to measure ATP as an indicator of the viability of Trypanosoma brucei; assay type: functional, organism-based
# Toxoplasma gondii = experiment: ST_JUDE: Growth inhibition of to Toxoplasma gondii, in human U-2OS cells, as measured by luciferase.; assay type: functional, organism-based; conditions: RH, U2OS
# In short: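 T. gondii parasites engineered to express luciferase; drug sensitivity read by luminescence.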
# Plasmodium falciparum [1] = experiment: ST_JUDE: Cytotoxicity against Plasmodium falciparum D10 transfected with yeast DHOD; assay type: functional, organism-based
# Plasmodium falciparum [2] = experiment: ST_JUDE: Cytotoxicity against Plasmodium falciparum Dd2; assay type: functional, organism-based
# [3] = ST_JUDE: Cytotoxicity using luciferase to measure ATP as an indicator of the viability of human epithelial embryonic kidney cells (HEK293); assay type: toxicity, cell-based
# Plasmodium falciparum [4] = experiment: ST_JUDE: Cytotoxicity against Plasmodium falciparum K1; assay type: functional, organism-based
# In short: (§1)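 Asexual P. falciparum grown in human erythrocytes, exposed to compounds for 72 h, and growth read as the DNA quantity in treated versus control cultures. Dose-response run at 12 concentrations from 10 μM to 5 nM.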
# Plasmodium falciparum [5] = experiment: ST_JUDE: Plasmodium falciparum 3D7 EC50 (uM) as measured by SYBR green dye; assay type: functional, organism-based
# [6] = ST_JUDE: Cytotoxicity using luciferase to measure ATP as an indicator of the viability of human Burkitt''s lymphoma lymphoblast cells (Raji); assay type: toxicity, cell-based
# [7] = ST_JUDE: Cytotoxicity using luciferase to measure ATP as an indicator of the viability of human foreskin fibroblast cells (BJ); assay type: toxicity, cell-based
# Leishmania major = experiment: ST_JUDE: Cytotoxicity using Alamar Blue to measure viability of Leishmania major; assay type: functional, organism-based
# In short: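 L. major promastigotes; drug susceptibility read with Alamar Blue.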
# Plasmodium falciparum [8] = experiment: ST_JUDE: Cytotoxicity against Plasmodium falciparum W2; assay type: functional, organism-based
# Plasmodium falciparum [9] = experiment: ST_JUDE: Cytotoxicity against Plasmodium falciparum SB-A6; assay type: functional, organism-based
# Plasmodium falciparum [10] = experiment: ST_JUDE: Plasmodium falciparum K1 EC50 (uM) as measured by SYBR green dye; assay type: functional, organism-based
# [11] = ST_JUDE: Cytotoxicity using luciferase to measure ATP as an indicator of the viability of human epithelial hepatocellular carcinoma cells (HepG2); assay type: toxicity, cell-based
# Plasmodium falciparum [12] = experiment: ST_JUDE: Cytotoxicity against Plasmodium falciparum 3D7; assay type: functional, organism-based; in short: as §1
# Plasmodium falciparum [13] = experiment: ST_JUDE: Cytotoxicity against Plasmodium falciparum V1/S; assay type: functional, organism-based
pEC50 (Plasmodium falciparum [5]),pEC50 (Plasmodium falciparum [10]),Compound,pEC50 (Trypanosoma brucei),pEC50 (Toxoplasma gondii),pEC50 (Plasmodium falciparum [1]),pEC50 (Plasmodium falciparum [2]),pEC50 [3],pEC50 (Plasmodium falciparum [4]),pEC50 [6],pEC50 [7],pEC50 (Leishmania major),pEC50 (Plasmodium falciparum [8]),pEC50 (Plasmodium falciparum [9]),pEC50 [11],pEC50 (Plasmodium falciparum [12]),pEC50 (Plasmodium falciparum [13])
6.23,6.30,Cc1cc(C)nc(/N=C(\N)Nc2ccccc2O)n1,< 4.48,< 4.73,5.54,6.04,< 4.47,6.25,< 4.47,< 4.47,< 4.83,5.24,5.66,< 4.47,5.85,6.01
6.88,6.83,CCOc1ccc(NC(=O)C2c3ccccc3C(=O)N(CC(C)C)C2c2cccs2)cc1 (centres undefined),5.16,< 4.63,6.43,6.44,< 4.37,6.53,< 4.37,< 4.37,< 4.74,6.87,6.45,< 4.37,6.59,6.30
5.95,6.23,CCOc1ccc2nc3cc(N)ccc3c(N)c2c1,5.13,< 4.75,5.62,6.53,< 4.49,5.76,< 4.49,4.75,< 4.86,6.12,5.62,< 4.49,5.71,5.70
6.73,6.82,COc1ccc2c(c1)N(C)/C(=C/c1cccc[n+]1C)S2,6.19,< 5.06,5.61,6.33,< 4.80,6.41,5.19,< 4.80,8.06,< 5.39,5.90,< 4.80,6.36,5.82
6.78,6.79,Cc1cc(Nc2ccc(Br)c(C)c2)n2nc(C)nc2n1,< 4.44,< 4.68,< 5.01,6.69,< 4.42,6.53,< 4.42,< 4.42,< 4.79,6.92,< 5.01,< 4.42,6.67,6.53
6.26,6.36,CCCO/C(O)=C1\C(C)=NC2=C(C(=O)CC(c3ccc(OC)cc3)C2)C1c1ccccc1F (centres undefined),5.01,< 4.61,6.38,6.20,< 4.35,6.55,< 4.35,< 4.35,< 4.72,7.08,6.62,< 4.35,6.31,6.43
6.91,6.97,CO/C(O)=C1\C(C)=NC2=C(C(=O)CC(c3ccc(OC)c(OC)c3)C2)C1c1ccc(F)cc1 (centres undefined),4.60,< 4.60,6.74,6.34,< 4.33,6.57,< 4.33,< 4.33,< 4.70,6.68,6.75,< 4.33,6.63,6.39
5.92,5.96,CCOc1ccccc1N1CCN(Cc2cc(Br)cc(OC)c2O)CC1,< 4.45,< 4.70,5.62,5.93,< 4.43,6.32,< 4.43,< 4.43,< 4.80,5.53,5.94,< 4.43,5.82,6.19
6.14,6.90,CCc1ccc(Nc2cc(C)c3ccc(O)cc3n2)cc1,< 4.38,< 4.62,6.23,6.11,< 4.36,6.72,4.51,< 4.36,< 4.73,6.15,6.08,4.63,6.20,6.74
5.88,5.82,CCCCCCCCCC[n+]1ccccc1,< 4.33,< 4.57,5.41,5.94,< 4.31,5.44,5.03,< 4.31,< 4.68,6.05,5.54,< 4.31,5.64,5.03
6.54,6.74,Oc1ccc(Br)cc1CN1CCN(C2CC3CCC2C3)CC1 (centres undefined),< 4.44,< 4.68,6.06,6.55,< 4.42,6.88,< 4.42,< 4.42,< 4.79,6.29,6.02,< 4.42,6.30,6.54
5.89,6.33,CCOc1ccc(/C=C2\Oc3c(ccc(O)c3CN3CCCCC3)C2=O)cc1,< 4.35,< 4.59,5.73,5.67,< 4.33,6.30,< 4.33,< 4.33,< 4.70,5.94,5.47,< 4.33,5.75,5.93
6.57,6.86,CC(C)NCC(O)Cn1c2ccc(Cl)cc2c2cc(Cl)ccc21 (centres undefined),6.06,< 4.64,6.20,6.62,4.75,6.32,4.68,< 4.38,< 4.75,6.91,6.18,5.12,5.74,5.32
5.87,6.37,CC(C)(C)c1cc(C2C(C#N)=C(N)OC3=C2C(=O)CCC3)cc(C(C)(C)C)c1O (centres undefined),5.26,5.87,5.62,5.60,< 4.44,5.73,5.52,< 4.44,< 4.81,5.46,5.60,5.52,5.73,5.82
7.30,7.29,CCCO/C(O)=C1\C(C)=NC2=C(C(=O)CC(c3ccc(OC)c(OC)c3)C2)C1c1ccccc1F (centres undefined),5.18,< 4.65,7.39,7.05,4.45,7.08,< 4.39,8.74,< 4.75,7.19,7.44,< 4.39,6.95,6.98
6.51,6.53,CCCO/C(O)=C1\C(C)=NC2=C(C(=O)CC(c3ccc(OC)c(OC)c3)C2)C1c1ccccc1C (centres undefined),5.18,< 4.65,7.16,7.05,< 4.38,6.96,< 4.38,< 4.38,< 4.75,7.67,7.25,< 4.38,6.87,7.01
6.73,6.88,O=[N+]([O-])c1ccc(S(=O)(=O)N2CCN(C(=S)NCc3ccco3)CC2)cc1,< 4.52,< 4.76,6.50,6.91,< 4.50,6.60,< 4.50,< 4.50,< 4.87,6.52,6.54,< 4.50,6.58,6.57
5.96,6.03,CC(C)c1ccc(NC(=O)/C=C/c2ccccc2Cl)cc1,4.64,< 4.65,< 4.98,5.79,< 4.39,< 4.98,< 4.39,< 4.39,< 4.76,6.38,< 4.98,< 4.39,< 4.98,< 4.98

Compound,pEC50 (Plasmodium falciparum [5]),pEC50 (Plasmodium falciparum [10]),pEC50 (Trypanosoma brucei),pEC50 (Toxoplasma gondii),pEC50 (Plasmodium falciparum [1]),pEC50 (Plasmodium falciparum [2]),pEC50 [3],pEC50 (Plasmodium falciparum [4]),pEC50 [6],pEC50 [7],pEC50 (Leishmania major),pEC50 (Plasmodium falciparum [8]),pEC50 (Plasmodium falciparum [9]),pEC50 [11],pEC50 (Plasmodium falciparum [12]),pEC50 (Plasmodium falciparum [13])
CCN1/C(=C/c2cccc[n+]2C)Sc2ccc(OC)cc21,6.32,6.48,5.43,< 4.84,5.90,6.13,< 4.58,6.11,5.50,< 4.58,7.72,< 5.17,5.81,< 4.58,6.22,5.97
